Source: the RNAGym collection of RNA variant scans (doi:10.1126/science.aae0568)
Variants at the floor of the assay were thinned out.

B1: tRNA (parent)
chain: GUUCCGUUGGCGUAAUGGUAACGCGUCUCCCUCCUAAGGAGAAGACUGCGGGUUCGAGUCCCGUACGGAACG

Variants of: B1
Assay: yeast fitness relative to wild type (ratio to wild type); higher = fitter; tRNA-Arg(CCU), competitive growth, 37 C, YPD
Method in brief: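 For this measurement, the tRNA-Arg(CCU) gene was varied by chemical synthesis at a 3% per-site mutation rate across 69 sites, and each variant was placed at the native genomic locus in Saccharomyces cerevisiae. The pooled strains went through a 24-hour competition in YPD at 37°C in six parallel replicates, with amplicons from start and end populations read by 100-nucleotide paired-end sequencing. Darwinian fitness relative to wild type followed from the change in each genotype's frequency. Genotypes needed ≥ 100 starting reads, and estimates < 0.5 were set to 0.5.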

Variant | yeast fitness
C5G G9C A20G A21C U59C | ≤ 0.5
C5G A15G C27G U28A U32A A45G C46U | 0.573
C30A A42G | 0.809
A15U G18A A37G G50A | ≤ 0.5
U7G U26C A42U C46U C66U | ≤ 0.5
U2G A20G | 0.901
C5G U19G C31U U32A A45U A70U | ≤ 0.5
G9C C30A G38A A42G | 0.515
C24U A37U C46A A70U | ≤ 0.5
A20C C60U | 0.742
U16A U28A C49A | ≤ 0.5
U13A A20G G41A G51C | 0.532
C4A G50A A70G | 0.57
C5U U7C C30A A42C A65U A69U | ≤ 0.5
C5G G39A A43U | 0.575
G18C C29U A37G | ≤ 0.5
U13C C29G A45U C62U | ≤ 0.5
C24U U32C | 0.991
C31U A37G U54A | ≤ 0.5
C11U G50A G63A | 0.606
G6C A20C C66G A70U | 0.577

Variant | yeast fitness
A20G C33A G44A C61U | 0.553
C22G A57U C66U | 0.524
C31G A70G | 0.914
G10A G17A G39C A45C C49G | ≤ 0.5
U8A G12A A20C | ≤ 0.5
A14C A40C | 0.6
C30U G38U | 0.824
G38C G41C C55U | ≤ 0.5
A36G A42U U53C | ≤ 0.5
C5G U13C A70C | 0.579
A20U A21C C31A | ≤ 0.5
C11A U16C G18C A45C A57U U59C | ≤ 0.5
U3G C31A | 0.747
U16G C22G C46G | 0.657
U8C A20U | 0.92
C33G A40G U59A | ≤ 0.5
U13C A15G A43U | 0.752
A45U A70U | 0.925
A20G U28A A42G C55A C66A | ≤ 0.5
U7G G18C | 0.686
C5G C22U U28G U54C A65G | ≤ 0.5

Variant | yeast fitness
C5U U16C A36G | 0.73
G6A C22U C29G A42G | ≤ 0.5
C11G C55A | 0.756
G12A C22U C24U | ≤ 0.5
G6C C30U | 0.784
A45U C66U G68A | 0.665
U19G C33U C34U | ≤ 0.5
U32A C55A | 0.572
C22U A42G A45C | ≤ 0.5
U2C U54C C62U | 0.571
G9C U26A G48C | ≤ 0.5
A14G G25A C30A A42C | ≤ 0.5
A14U C27U C29G C31U C61G | ≤ 0.5
G6C G12A G58C C61U A69C | ≤ 0.5
G52A G58C A70G | ≤ 0.5
U2G A40G | 0.803
U3G U16G U28C A57U | ≤ 0.5
C4U G25A A36G | 0.641
U2A G39C | 0.75
A20G G58A A70C | 0.836
A21G C33A C49U C55G | ≤ 0.5

Variant | yeast fitness
U8C G18A U35C U47C G50C | ≤ 0.5
G52C A65C A70G | 0.515
C34A G51A C61G A69U | 0.606
C27U C31G A43C C49G G52C | ≤ 0.5
G12C C33G G44C C49U | 0.539
C5G C27G C33U G56A | 0.527
A15G C27U G44A G56C | ≤ 0.5
G12C A20C C24A A36C G48C | ≤ 0.5
A37U G51A G52C U59C | 0.619
A45C A69G | 1.06
A20C A21G G58C | 0.698
C29U C60A | 0.627
C29U C60G | 0.515
U2G C49G G50C A70C | ≤ 0.5
G10C A37U G58A | 0.608
A20U U59C | 0.917
U7C A15C G38A A45G G52A C61G | 0.558
A14C C34U G39C G63A | ≤ 0.5
A20U C29U A37U | ≤ 0.5
G25C C31U U32A C55A A69U | ≤ 0.5
